Reference: ChEMBL document CHEMBL4428136, “Cell Active Hydroxylactam Inhibitors of Human Lactate Dehydrogenase with Oral Bioavailability in Mice” (ACS Med Chem Lett, 2016)

Columns and labels:
[1] = Apparent permeability across apical to basolateral side in MDCK cells; type: ADME, cell-based, Canis lupus familiaris; conditions: dog
[2] = Lipophilicity, log D of the compound at pH 7.4 by high throughput method; type: physicochemical; conditions: buffer
[3] = target: L-lactate dehydrogenase B chain (Homo sapiens, UniProt P07195); assay: Inhibition of human recombinant carboxy-terminal His-tagged LDHB by UV endpoint assay
[4] = Protein binding in CD-1 mouse plasma; type: ADME, cell-free; conditions: read-out: PPB (converted)
[5] = AUC in CD-1 mouse at 1 mg/kg, iv administered as bolus by LC-MS/MS analysis; type: ADME, organism-based; conditions: in vivo
[6] = AUC in CD-1 mouse at 50 mg/kg, po administered as suspension by LC-MS/MS analysis; type: ADME, organism-based; conditions: in vivo
[7] = AUC in CD-1 mouse at 200 mg/kg, po administered as suspension by LC-MS/MS analysis; type: ADME, organism-based; conditions: in vivo
[8] = Cmax in CD-1 mouse at 200 mg/kg, po administered as suspension by LC-MS/MS analysis; type: ADME, organism-based; set-up: dose 200 mg/kg, route oral; conditions: in vivo
[9] = Oral bioavailability in CD-1 mouse at 5 mg/kg; type: ADME, organism-based; conditions: in vivo
How it was run: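 Bioavailability was derived from paired intravenous and oral administration in mice, with the oral dose at 5 mg/kg.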

[10] = AUC in CD-1 mouse at 5 mg/kg, po administered as suspension by LC-MS/MS analysis; type: ADME, organism-based; conditions: in vivo
[11] = Cmax in CD-1 mouse at 100 mg/kg, po administered as suspension by LC-MS/MS analysis; type: ADME, organism-based; set-up: dose 100 mg/kg, route oral; conditions: in vivo
[12] = AUC in CD-1 mouse at 100 mg/kg, po administered as suspension by LC-MS/MS analysis; type: ADME, organism-based; conditions: in vivo
[13] = Cmax in CD-1 mouse at 50 mg/kg, po administered as suspension by LC-MS/MS analysis; type: ADME, organism-based; set-up: dose 50 mg/kg, route oral; conditions: in vivo
[14] = Plasma clearance in CD-1 mouse at 1 mg/kg, iv administered as bolus by LC-MS/MS analysis; type: ADME, organism-based
[15] = Volume of distribution at steady state in CD-1 mouse at 1 mg/kg, iv administered as bolus by LC-MS/MS analysis; type: ADME, organism-based; conditions: in vivo, read-out: Vdss
[16] = Half life in CD-1 mouse at 1 mg/kg, iv administered as bolus by LC-MS/MS analysis; type: ADME, organism-based; conditions: in vivo
[17] = Cmax in CD-1 mouse at 5 mg/kg, po administered as suspension by LC-MS/MS analysis; type: ADME, organism-based; set-up: dose 5 mg/kg, route oral; conditions: in vivo
[18] = Cmax in CD-1 mouse at 1 mg/kg, iv administered as bolus by LC-MS/MS analysis; type: ADME, organism-based; set-up: dose 1 mg/kg, route intravenous; conditions: in vivo

Chain of L-lactate dehydrogenase B chain (P07195 whole entry): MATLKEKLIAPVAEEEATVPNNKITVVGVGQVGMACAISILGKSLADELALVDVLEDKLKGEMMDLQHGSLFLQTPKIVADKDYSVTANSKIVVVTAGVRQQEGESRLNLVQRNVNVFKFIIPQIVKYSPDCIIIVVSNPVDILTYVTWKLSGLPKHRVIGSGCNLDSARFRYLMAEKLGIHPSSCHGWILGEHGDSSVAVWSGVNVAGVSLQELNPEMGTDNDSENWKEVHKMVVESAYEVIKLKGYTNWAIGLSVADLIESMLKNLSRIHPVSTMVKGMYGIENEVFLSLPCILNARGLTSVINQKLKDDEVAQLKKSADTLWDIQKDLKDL

| Structure (SMILES) | Papp A→B [1] [×10⁻⁶ cm/s] | logD [2] | IC50 [3] [nM] | also measured |
| --- | --- | --- | --- | --- |
| O=C1NC(c2ccccc2)(c2ccsc2)CC(O)=C1Sc1ccccc1Cl (stereo not given) | 7.4 | 0.8 | – | – |
| N#CC1CCN(c2ccc(C3(c4ccsc4)CC(O)=C(Sc4ccccc4Cl)C(=O)N3)cc2)CC1 (stereo not given) | – | 0.8 | – | – |
| O=C1NC(c2ccsc2)(c2ccccc2F)CC(O)=C1Sc1ccccc1Cl (stereo not given) | – | – | 1800 | – |
| COC1CCN(c2ccc(C3(c4ccsc4)CC(O)=C(Sc4ccccc4Cl)C(=O)N3)cc2)CC1 (racemic) | – | 1.2 | – | – |
| COc1ccc(C2(c3ccsc3)CC(O)=C(Sc3ccccc3Cl)C(=O)N2)cc1 (stereo not given) | – | – | 210 | – |
| O=C1NC(c2ccc(N3CCCCC3)cc2)(c2ccsc2)CC(O)=C1Sc1ccccc1Cl (racemic) | 1.7 | 2.1 | – | fraction unbound [4]: < 0.001 |
| N#Cc1ccc(C2(c3ccsc3)CC(O)=C(Sc3ccccc3Cl)C(=O)N2)cc1 (stereo not given) | – | – | 1100 | – |
| O=C1NC(c2ccccc2)(c2ccccc2)CC(O)=C1Sc1ccccc1Cl | 9.4 | 1.4 | 2200 | fraction unbound [4]: 0.007 |
| O=C1NC(c2ccc(N3CCC4(CC3)COC4)cc2)(c2ccsc2)CC(O)=C1Sc1ccccc1Cl (stereo not given) | – | 0.7 | – | – |
| O=C1NC(c2ccsc2)(c2ccccn2)CC(O)=C1Sc1ccccc1Cl (stereo not given) | – | – | > 10000 | – |
| O=C1NC(c2ccccc2)(c2cscn2)CC(O)=C1Sc1ccccc1Cl (stereo not given) | – | – | 2300 | – |
| O=C1NC(c2ccsc2)(c2cccc(NC3CCOCC3)c2)CC(O)=C1Sc1ccccc1Cl (racemic) | 0.5 | -0.3 | – | – |
| O=C1NC(c2ccc(N3CCOCC3=O)cc2)(c2ccsc2)CC(O)=C1Sc1ccccc1Cl (stereo not given) | – | 0.4 | – | – |
| CC1CN(c2ccc(C3(c4ccsc4)CC(O)=C(Sc4ccccc4Cl)C(=O)N3)cc2)CC(C)O1 (stereo not given) | 6 | 1.3 | – | fraction unbound [4]: < 0.001 |
| O=C1N[C@](c2ccc(N3CCOCC3)cc2)(c2ccsc2)CC(O)=C1Sc1ccccc1Cl | 3.4 | 0.6 | – | AUC [5]: 1.5 µM·h; AUC [6]: 125 µM·h; AUC [7]: 403 µM·h; Cmax [8]: 440 µM; bioavailability [9]: 70%; fraction unbound [4]: 0.009; AUC [10]: 5.1 µM·h; Cmax [11]: 224 µM; AUC [12]: 250 µM·h; Cmax [13]: 60.7 µM; clearance [14]: 21.1 mL/min/kg; Vd [15]: 1.4 L/kg; half-life [16]: 1 h; Cmax [17]: 1.7 µM; Cmax [18]: 2.5 µM |
| O=C1NC(c2ccsc2)(c2cccc(Nc3ccc(F)cc3)c2)CC(O)=C1Sc1ccccc1Cl (racemic) | 1 | 2.4 | – | fraction unbound [4]: < 0.001 |
| CC1(C)CN(c2ccc(C3(c4ccsc4)CC(O)=C(Sc4ccccc4Cl)C(=O)N3)cc2)CCO1 (stereo not given) | – | 1.3 | – | – |
| O=C1NC(c2ccc(C3CCCCC3)cc2)(c2ccsc2)CC(O)=C1Sc1ccccc1Cl (racemic) | – | 3.5 | – | – |
